ChEMBL document CHEMBL4689842, “EUbOPEN Chemogenomics Library wave 1” (2021)

How the values were obtained:
Fibroblast = assay: Incucyte cell viability with human fibroblast; format: toxicity, cell-based; details: 10 µM, compound concentration 10 uM; note: filed as whole numbers so only -1 and 0 and 1 occur
U2OS = assay: Multiplex assay against U2OS; format: toxicity, cell-based; details: human
How it was run: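 Live cells carried four stains from seeding: Hoechst33342, BioTracker Green Microtubule Cytoskeleton Dye, MitoTracker Red and Annexin V Alexa Fluor 680. They were imaged on a CQ1 microscope at 37°C and 5% CO2 after compound addition. Using CellPathfinder machine-learning gating, cells were split into Hoechst high-intensity objects or normal cells, normal cells into healthy, pyknosed or fragmented nuclei, and pyknosed cells into mitotic or apoptotic; tubulin, mitochondrial-mass and membrane-permeability phenotypes are per cents of healthy-nucleus cells.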

[1] = 6 h, replicate number 1, timepoint 6 hours
[2] = 12 h, replicate number 1, timepoint 12 hours
[3] = 18 h, replicate number 1, timepoint 18 hours
[4] = 24 h, replicate number 1, timepoint 24 hours
[5] = 12 h, 1 µM, compound concentration 1 uM, replicate 1
[6] = 12 h, 1 µM, compound concentration 1 uM, replicate 2
[7] = 12 h, 10 µM, compound concentration 10 uM, replicate 1
[8] = 12 h, 10 µM, compound concentration 10 uM, replicate 2
[9] = 24 h, 1 µM, compound concentration 1 uM, replicate 1
[10] = 24 h, 1 µM, compound concentration 1 uM, replicate 2
[11] = 24 h, 10 µM, compound concentration 10 uM, replicate 1
[12] = 24 h, 10 µM, compound concentration 10 uM, replicate 2
[13] = 48 h, 1 µM, compound concentration 1 uM, replicate 1
[14] = 48 h, 1 µM, compound concentration 1 uM, replicate 2
[15] = 48 h, 10 µM, compound concentration 10 uM, replicate 1
[16] = 48 h, 10 µM, compound concentration 10 uM, replicate 2

## CC(C)c1cc(Nc2nc(N3CCC[C@H](N)C3)ncc2C(N)=O)cc(C(C)C)n1
Fibroblast; 0 h, replicate number 1, timepoint 0 hours
  Growth Rate: 0
Fibroblast; [1]
  Growth Rate: 1
Fibroblast; 6 h, replicate number 2, timepoint 6 hours
  Growth Rate: 0
Fibroblast; [2]
  Growth Rate: 1
Fibroblast; 12 h, replicate number 2, timepoint 12 hours
  Growth Rate: 0
Fibroblast; [3]
  Growth Rate: 0
Fibroblast; [4]
  Growth Rate: 0
U2OS; [5]
  Population Apoptotic (%): 51%
  Population Fragmented Nuclei (%): 8%
  Population Healthy Nuclei (%): 67%
  Population Hoechst High Intensity Objects (%): 5%
  Population Membrane Permeable-Phenotype (%): 22%
  Population Mitochondria Different-Phenotype (%): 89%
  Population Mitotic Cells (%): 48%
  Population Normal (%): 94%
  Population Pyknosed Nuclei (%): 23%
  Population Tubulin-Different-Phenotype (%): 100%
  Total Cell Count: 201
U2OS; [6]
  Population Apoptotic (%): 44%
  Population Fragmented Nuclei (%): 12%
  Population Healthy Nuclei (%): 75%
  Population Hoechst High Intensity Objects (%): 9%
  Population Membrane Permeable-Phenotype (%): 16%
  Population Mitochondria Different-Phenotype (%): 92%
  Population Mitotic Cells (%): 55%
  Population Normal (%): 90%
  Population Pyknosed Nuclei (%): 12%
  Population Tubulin-Different-Phenotype (%): 96%
  Total Cell Count: 82
U2OS; [7]
  Population Apoptotic (%): 64%
  Population Fragmented Nuclei (%): 23%
  Population Healthy Nuclei (%): 39%
  Population Hoechst High Intensity Objects (%): 4%
  Population Membrane Permeable-Phenotype (%): 88%
  Population Mitochondria Different-Phenotype (%): 98%
  Population Mitotic Cells (%): 35%
  Population Normal (%): 95%
  Population Pyknosed Nuclei (%): 37%
  Total Cell Count: 161
U2OS; [8]
  Population Apoptotic (%): 65%
  Population Fragmented Nuclei (%): 19%
  Population Healthy Nuclei (%): 31%
  Population Hoechst High Intensity Objects (%): 14%
  Population Membrane Permeable-Phenotype (%): 100%
  Population Mitochondria Different-Phenotype (%): 93%
  Population Mitotic Cells (%): 34%
  Population Normal (%): 85%
  Population Pyknosed Nuclei (%): 48%
  Population Tubulin-Different-Phenotype (%): 100%
  Total Cell Count: 55
U2OS; [9]
  Population Apoptotic (%): 57%
  Population Fragmented Nuclei (%): 9%
  Population Healthy Nuclei (%): 61%
  Population Hoechst High Intensity Objects (%): 6%
  Population Membrane Permeable-Phenotype (%): 22%
  Population Mitochondria Different-Phenotype (%): 90%
  Population Mitotic Cells (%): 42%
  Population Normal (%): 93%
  Population Pyknosed Nuclei (%): 29%
  Population Tubulin-Different-Phenotype (%): 98%
  Total Cell Count: 206
U2OS; [10]
  Population Apoptotic (%): 26%
  Population Fragmented Nuclei (%): 10%
  Population Healthy Nuclei (%): 68%
  Population Hoechst High Intensity Objects (%): 5%
  Population Membrane Permeable-Phenotype (%): 30%
  Population Mitochondria Different-Phenotype (%): 96%
  Population Mitotic Cells (%): 73%
  Population Normal (%): 94%
  Population Pyknosed Nuclei (%): 20%
  Population Tubulin-Different-Phenotype (%): 94%
  Total Cell Count: 77
U2OS; [11]
  Population Apoptotic (%): 74%
  Population Fragmented Nuclei (%): 32%
  Population Hoechst High Intensity Objects (%): 9%
  Population Membrane Permeable-Phenotype (%): 97%
  Population Mitochondria Different-Phenotype (%): 100%
  Population Mitotic Cells (%): 25%
  Population Normal (%): 90%
  Population Pyknosed Nuclei (%): 44%
  Population Tubulin-Different-Phenotype (%): 97%
  Total Cell Count: 167
U2OS; [12]
  Population Apoptotic (%): 84%
  Population Fragmented Nuclei (%): 23%
  Population Healthy Nuclei (%): 23%
  Population Hoechst High Intensity Objects (%): 17%
  Population Membrane Permeable-Phenotype (%): 100%
  Population Mitochondria Different-Phenotype (%): 90%
  Population Mitotic Cells (%): 16%
  Population Normal (%): 82%
  Population Pyknosed Nuclei (%): 53%
  Population Tubulin-Different-Phenotype (%): 100%
  Total Cell Count: 57
U2OS; [13]
  Population Apoptotic (%): 54%
  Population Fragmented Nuclei (%): 17%
  Population Healthy Nuclei (%): 45%
  Population Hoechst High Intensity Objects (%): 7%
  Population Membrane Permeable-Phenotype (%): 26%
  Population Mitochondria Different-Phenotype (%): 83%
  Population Mitotic Cells (%): 45%
  Population Normal (%): 92%
  Population Pyknosed Nuclei (%): 37%
  Population Tubulin-Different-Phenotype (%): 94%
  Total Cell Count: 249
U2OS; [14]
  Population Apoptotic (%): 52%
  Population Fragmented Nuclei (%): 14%
  Population Healthy Nuclei (%): 60%
  Population Hoechst High Intensity Objects (%): 3%
  Population Membrane Permeable-Phenotype (%): 46%
  Population Mitochondria Different-Phenotype (%): 88%
  Population Mitotic Cells (%): 47%
  Population Normal (%): 96%
  Population Pyknosed Nuclei (%): 25%
  Population Tubulin-Different-Phenotype (%): 96%
  Total Cell Count: 86
U2OS; [15]
  Population Apoptotic (%): 89%
  Population Fragmented Nuclei (%): 36%
  Population Healthy Nuclei (%): 5%
  Population Hoechst High Intensity Objects (%): 15%
  Population Membrane Permeable-Phenotype (%): 100%
  Population Mitochondria Different-Phenotype (%): 100%
  Population Mitotic Cells (%): 10%
  Population Normal (%): 84%
  Population Pyknosed Nuclei (%): 58%
  Population Tubulin-Different-Phenotype (%): 100%
  Total Cell Count: 155
U2OS; [16]
  Population Apoptotic (%): 95%
  Population Fragmented Nuclei (%): 34%
  Population Healthy Nuclei (%): 9%
  Population Hoechst High Intensity Objects (%): 26%
  Population Mitotic Cells (%): 4%
  Population Normal (%): 73%
  Population Pyknosed Nuclei (%): 56%
  Total Cell Count: 56

## CC[C@H](Nc1ncnc2[nH]cnc12)c1nc2cccc(F)c2c(=O)n1-c1ccccc1 [IDELALISIB]
Fibroblast; [1]
  Growth Rate: 0
Fibroblast; [2]
  Growth Rate: 0
Fibroblast; [3]
  Growth Rate: 0
Fibroblast; 18 h, replicate number 2, timepoint 18 hours
  Growth Rate: 1
Fibroblast; [4]
  Growth Rate: 1
U2OS; [5]
  Population Apoptotic (%): 46%
  Population Fragmented Nuclei (%): 1%
  Population Healthy Nuclei (%): 88%
  Population Hoechst High Intensity Objects (%): 3%
  Population Membrane Permeable-Phenotype (%): 47%
  Population Mitochondria Different-Phenotype (%): 10%
  Population Mitotic Cells (%): 53%
  Population Normal (%): 96%
  Population Pyknosed Nuclei (%): 9%
  Population Tubulin-Different-Phenotype (%): 34%
  Total Cell Count: 162
U2OS; [6]
  Population Apoptotic (%): 14%
  Population Fragmented Nuclei (%): 10%
  Population Healthy Nuclei (%): 84%
  Population Hoechst High Intensity Objects (%): 9%
  Population Membrane Permeable-Phenotype (%): 45%
  Population Mitochondria Different-Phenotype (%): 8%
  Population Mitotic Cells (%): 85%
  Population Normal (%): 90%
  Population Pyknosed Nuclei (%): 5%
  Population Tubulin-Different-Phenotype (%): 27%
  Total Cell Count: 132
U2OS; [7]
  Population Apoptotic (%): 0%
  Population Fragmented Nuclei (%): 5%
  Population Healthy Nuclei (%): 86%
  Population Hoechst High Intensity Objects (%): 11%
  Population Membrane Permeable-Phenotype (%): 4%
  Population Mitochondria Different-Phenotype (%): 18%
  Population Mitotic Cells (%): 100%
  Population Normal (%): 88%
  Population Pyknosed Nuclei (%): 7%
  Population Tubulin-Different-Phenotype (%): 90%
  Total Cell Count: 180
U2OS; [8]
  Population Fragmented Nuclei (%): 8%
  Population Healthy Nuclei (%): 88%
  Population Hoechst High Intensity Objects (%): 16%
  Population Mitochondria Different-Phenotype (%): 28%
  Population Normal (%): 83%
  Population Pyknosed Nuclei (%): 2%
  Population Tubulin-Different-Phenotype (%): 15%
  Total Cell Count: 130
U2OS; [9]
  Population Apoptotic (%): 45%
  Population Fragmented Nuclei (%): 3%
  Population Healthy Nuclei (%): 85%
  Population Hoechst High Intensity Objects (%): 3%
  Population Membrane Permeable-Phenotype (%): 28%
  Population Mitochondria Different-Phenotype (%): 9%
  Population Mitotic Cells (%): 54%
  Population Normal (%): 96%
  Population Pyknosed Nuclei (%): 10%
  Population Tubulin-Different-Phenotype (%): 17%
  Total Cell Count: 210
U2OS; [10]
  Population Apoptotic (%): 42%
  Population Fragmented Nuclei (%): 9%
  Population Healthy Nuclei (%): 77%
  Population Hoechst High Intensity Objects (%): 5%
  Population Membrane Permeable-Phenotype (%): 32%
  Population Mitochondria Different-Phenotype (%): 15%
  Population Mitotic Cells (%): 57%
  Population Normal (%): 94%
  Population Pyknosed Nuclei (%): 13%
  Population Tubulin-Different-Phenotype (%): 15%
  Total Cell Count: 148
U2OS; [11]
  Population Apoptotic (%): 33%
  Population Fragmented Nuclei (%): 3%
  Population Healthy Nuclei (%): 93%
  Population Hoechst High Intensity Objects (%): 11%
  Population Membrane Permeable-Phenotype (%): 2%
  Population Mitochondria Different-Phenotype (%): 19%
  Population Mitotic Cells (%): 66%
  Population Normal (%): 88%
  Population Pyknosed Nuclei (%): 2%
  Population Tubulin-Different-Phenotype (%): 94%
  Total Cell Count: 244
U2OS; [12]
  Population Apoptotic (%): 40%
  Population Fragmented Nuclei (%): 9%
  Population Healthy Nuclei (%): 82%
  Population Hoechst High Intensity Objects (%): 8%
  Population Membrane Permeable-Phenotype (%): 8%
  Population Mitochondria Different-Phenotype (%): 30%
  Population Mitotic Cells (%): 60%
  Population Normal (%): 91%
  Population Pyknosed Nuclei (%): 7%
  Population Tubulin-Different-Phenotype (%): 21%
  Total Cell Count: 146
